Converted amounts (≈) assume the structure as drawn.
Columns and labels:
Escherichia coli [1] = assay: Antibacterial activity against drug-resistant Escherichia coli after 24 hrs by INT dye based microdilution assay; type: functional
In short: (§1)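 Broth microdilution in tryptic soy broth. Overnight culture adjusted to 1×10^5 CFU/mL, giving 1.0×10^4 CFU per well. Compounds dissolved in 5% DMSO and tested at 0.001-1.0 mg/ml. Plates incubated 24 h at 37°C. INT (0.2 mg/mL) then added, with 30 min at 37°C. Duplicate, repeated three times.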

Penicillium ochrochloron = assay: Antifungal activity against Penicillium ochrochloron ATCC 9112 after 72 hrs by serial dilution assay; type: functional; settings: ATCC 9112, 72 h
In short: (§2)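 Modified microdilution: fungal spores washed off malt agar with sterile 0.85% saline plus 0.1% Tween 80, adjusted to about 1.0×10^5 per 100 µL well. Compounds in 5% DMSO (0.001-1.0 mg/ml) in malt broth; 72 h at 28°C on rotary shaker (160 rpm). MIC is lowest concentration without visible growth under binocular microscope. Bifonazole and ketoconazole controls (1-3500 µg/mL); three independent experiments in duplicate.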

Aspergillus versicolor = assay: Antifungal activity against Aspergillus versicolor ATCC 11730 after 72 hrs by serial dilution assay; type: functional; settings: ATCC 11730, 72 h; in short: as §2
Aspergillus niger = assay: Antifungal activity against Aspergillus niger ATCC 6275 after 72 hrs by serial dilution assay; type: functional; settings: ATCC 6275, 72 h; in short: as §2
Micrococcus flavus = assay: Antibacterial activity against Micrococcus flavus ATCC 10240 after 24 hrs by INT dye based microdilution assay; type: functional; settings: ATCC 10240, 24 h
In short: (§3)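 Broth microdilution in tryptic soy broth: overnight bacterial culture adjusted to 1×10^5 CFU/mL, 1.0×10^4 CFU per well; compounds dissolved in 5% DMSO, tested at 0.001-1.0 mg/ml; 24 h at 37°C. Streptomycin and ampicillin as positive controls, 5% DMSO as negative control; duplicate, repeated three times.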

Penicillium verrucosum = assay: Antifungal activity against Penicillium cyclopium var verucosum after 72 hrs by serial dilution assay; type: functional; in short: as §2
Salmonella typhimurium = assay: Antibacterial activity against Salmonella typhimurium ATCC 13311 after 24 hrs by INT dye based microdilution assay; type: functional, Salmonella enterica subsp. enterica serovar Typhimurium; settings: Salmonella enterica, ATCC 13311, 24 h; in short: as §3
Pseudomonas aeruginosa [2] = assay: Antibacterial activity against drug-resistant Pseudomonas aeruginosa after 24 hrs by INT dye based microdilution assay; type: functional; in short: as §1
Talaromyces funiculosus = assay: Antifungal activity against Penicillium funiculosum ATCC 36839 after 72 hrs by serial dilution assay; type: functional; settings: ATCC 36839, 72 h; in short: as §2
Pseudomonas aeruginosa [3] = assay: Antibacterial activity against Pseudomonas aeruginosa ATCC 27853 after 24 hrs by INT dye based microdilution assay; type: functional; settings: ATCC 27853, 24 h; in short: as §3
Staphylococcus aureus [4] = assay: Antibacterial activity against methicillin-resistant Staphylococcus aureus after 24 hrs by INT dye based microdilution assay; type: functional; in short: as §1
Escherichia coli [5] = assay: Antibacterial activity against Escherichia coli ATCC 35210 after 24 hrs by INT dye based microdilution assay; type: functional; settings: ATCC 35210, 24 h; in short: as §3
Enterobacter cloacae = assay: Antibacterial activity against Enterobacter cloacae after 24 hrs by INT dye based microdilution assay; type: functional; in short: as §3
Listeria monocytogenes = assay: Antibacterial activity against Listeria monocytogenes NCTC 7973 after 24 hrs by INT dye based microdilution assay; type: functional; settings: NCTC 7973, 24 h; in short: as §3
Trichoderma viride = assay: Antifungal activity against Trichoderma viride IAM 5061 after 72 hrs by serial dilution assay; type: functional; settings: IAM 5061, 72 h; in short: as §2
Aspergillus fumigatus = assay: Antifungal activity against Aspergillus fumigatus isolate 1022 after 72 hrs by serial dilution assay; type: functional; settings: isolate 1022, 72 h; in short: as §2
Bacillus cereus = assay: Antibacterial activity against Bacillus cereus after 24 hrs by INT dye based microdilution assay; type: functional; in short: as §3
Aspergillus ochraceus = assay: Antifungal activity against Aspergillus ochraceus ATCC 12066 after 72 hrs by serial dilution assay; type: functional; settings: ATCC 12066, 72 h; in short: as §2
Staphylococcus aureus [6] = assay: Antibacterial activity against Staphylococcus aureus ATCC 6538 after 24 hrs by INT dye based microdilution assay; type: functional; settings: ATCC 6538, 24 h; in short: as §3
Candida albicans = assay: Antifungal activity against Candida albicans after 72 hrs by serial dilution assay; type: functional; in short: as §2

Structure (SMILES) | MIC (Escherichia coli [1]) [µM] | MIC (Penicillium ochrochloron) [µM] | MIC (Aspergillus versicolor) [µM] | MIC (Aspergillus niger) [µM] | MIC (Micrococcus flavus) [µM] | MIC (Penicillium verrucosum) [µM] | MIC (Salmonella typhimurium) [µM] | MIC (Pseudomonas aeruginosa [2]) [µM] | MIC (Talaromyces funiculosus) [µM] | MIC (Pseudomonas aeruginosa [3]) [µM] | MIC (Staphylococcus aureus [4]) [µM] | MIC (Escherichia coli [5]) [µM] | MIC (Enterobacter cloacae) [µM] | MIC (Listeria monocytogenes) [µM] | MIC (Trichoderma viride) [µM] | MIC (Aspergillus fumigatus) [µM] | MIC (Bacillus cereus) [µM] | MIC (Aspergillus ochraceus) [µM] | MIC (Staphylococcus aureus [6]) [µM] | MIC (Candida albicans) [µM]
O=C1N/C(=N\c2nnc(C34CC5CC(CC(C5)C3)C4)s2)S/C1=C/c1ccc(Cl)cc1Cl | 0.0203 (≈ 0.00998 µg/mL) | 163 (≈ 80.1 µg/mL) | 163 (≈ 80.1 µg/mL) | 81.4 (≈ 40 µg/mL) | 163 (≈ 80.1 µg/mL) | 0.0814 (≈ 0.04 µg/mL) | 81.5 (≈ 40.1 µg/mL) | 163 (≈ 80 µg/mL) | 163 (≈ 80.1 µg/mL) | 163 (≈ 80.1 µg/mL) | 0.0814 (≈ 0.04 µg/mL) | 0.163 (≈ 0.0801 µg/mL) | 163 (≈ 80.1 µg/mL) | 163 (≈ 80.1 µg/mL) | 81.4 (≈ 40 µg/mL) | 81.4 (≈ 40 µg/mL) | 163 (≈ 80.1 µg/mL) | 81.4 (≈ 40 µg/mL) | 0.0203 (≈ 0.00998 µg/mL) | 
CN[C@@H]1[C@H](O[C@H]2[C@H](O[C@H]3[C@H](O)[C@@H](O)[C@H](N=C(N)N)[C@@H](O)[C@@H]3N=C(N)N)O[C@@H](C)[C@]2(O)C=O)O[C@@H](CO)[C@H](O)[C@H]1O [STREPTOMYCIN] | 0.258 (≈ 0.15 µg/mL) |  |  |  | 86 (≈ 50 µg/mL) |  | 172 (≈ 100 µg/mL) | 129 (≈ 75 µg/mL) |  | 172 (≈ 100 µg/mL) | 0.258 (≈ 0.15 µg/mL) | 0.172 (≈ 0.1 µg/mL) | 43 (≈ 25 µg/mL) | 258 (≈ 150 µg/mL) |  |  | 43 (≈ 25 µg/mL) |  | 0.172 (≈ 0.1 µg/mL) | 
O=C1N/C(=N\c2nnc(C34CC5CC(CC(C5)C3)C4)s2)S/C1=C/c1cccc(Cl)c1Cl | 0.183 (≈ 0.09 µg/mL) | 163 (≈ 80.1 µg/mL) | 163 (≈ 80.1 µg/mL) | 163 (≈ 80.1 µg/mL) | 244 (≈ 120 µg/mL) | 0.163 (≈ 0.0801 µg/mL) | 122 (≈ 60 µg/mL) | 183 (≈ 90 µg/mL) | 326 (≈ 160 µg/mL) | 122 (≈ 60 µg/mL) | 0.183 (≈ 0.09 µg/mL) | 0.244 (≈ 0.12 µg/mL) | 244 (≈ 120 µg/mL) | 244 (≈ 120 µg/mL) | 163 (≈ 80.1 µg/mL) | 163 (≈ 80.1 µg/mL) | 244 (≈ 120 µg/mL) | 163 (≈ 80.1 µg/mL) | 0.244 (≈ 0.12 µg/mL) | 
O=C1N/C(=N\c2nnc(C34CC5CC(CC(C5)C3)C4)s2)S/C1=C/c1ccc([N+](=O)[O-])cc1 | 0.006 (≈ 0.00281 µg/mL) | 8 (≈ 3.74 µg/mL) | 8 (≈ 3.74 µg/mL) | 16.5 (≈ 7.72 µg/mL) | 22 (≈ 10.3 µg/mL) | 0.0165 (≈ 0.00772 µg/mL) | 16.5 (≈ 7.72 µg/mL) | 8 (≈ 3.74 µg/mL) | 12.3 (≈ 5.75 µg/mL) | 22 (≈ 10.3 µg/mL) | 0.008 (≈ 0.00374 µg/mL) | 0.022 (≈ 0.0103 µg/mL) | 18 (≈ 8.42 µg/mL) | 33 (≈ 15.4 µg/mL) | 6 (≈ 2.81 µg/mL) | 8 (≈ 3.74 µg/mL) | 16.5 (≈ 7.72 µg/mL) | 12.3 (≈ 5.75 µg/mL) | 0.0165 (≈ 0.00772 µg/mL) | 
O=C1N/C(=N\c2nnc(C34CC5CC(CC(C5)C3)C4)s2)S/C1=C/c1ccccc1[N+](=O)[O-] | 0.175 (≈ 0.0818 µg/mL) | 321 (≈ 150 µg/mL) | 321 (≈ 150 µg/mL) | 482 (≈ 225 µg/mL) | 32.2 (≈ 15.1 µg/mL) | 0.321 (≈ 0.15 µg/mL) | 32.2 (≈ 15.1 µg/mL) | 175 (≈ 81.8 µg/mL) | 482 (≈ 225 µg/mL) | 32.2 (≈ 15.1 µg/mL) | 0.175 (≈ 0.0818 µg/mL) | 0.0322 (≈ 0.0151 µg/mL) | 32.2 (≈ 15.1 µg/mL) | 32.2 (≈ 15.1 µg/mL) | 321 (≈ 150 µg/mL) | 321 (≈ 150 µg/mL) | 32.2 (≈ 15.1 µg/mL) | 321 (≈ 150 µg/mL) | 0.0322 (≈ 0.0151 µg/mL) | 
CC1(C)S[C@@H]2[C@H](NC(=O)[C@H](N)c3ccccc3)C(=O)N2[C@H]1C(=O)O [AMPICILLIN] | 1.24 (≈ 0.433 µg/mL) |  |  |  | 248 (≈ 86.7 µg/mL) |  | 248 (≈ 86.7 µg/mL) | 1240 (≈ 433 µg/mL) |  | 744 (≈ 260 µg/mL) |  | 0.372 (≈ 0.13 µg/mL) | 248 (≈ 86.7 µg/mL) | 372 (≈ 130 µg/mL) |  |  | 248 (≈ 86.7 µg/mL) |  | 0.248 (≈ 0.0867 µg/mL) | 
COc1ccc(/C=C2/S/C(=N/c3nnc(C45CC6CC(CC(C6)C4)C5)s3)NC2=O)cc1 | 0.0553 (≈ 0.025 µg/mL) | 99.8 (≈ 45.2 µg/mL) | 99.8 (≈ 45.2 µg/mL) | 179 (≈ 81 µg/mL) | 99.5 (≈ 45 µg/mL) | 0.0998 (≈ 0.0452 µg/mL) | 44.8 (≈ 20.3 µg/mL) | 111 (≈ 50.1 µg/mL) | 99.8 (≈ 45.2 µg/mL) | 99.5 (≈ 45 µg/mL) | 0.111 (≈ 0.0501 µg/mL) | 0.0995 (≈ 0.045 µg/mL) | 99.5 (≈ 45 µg/mL) | 44.8 (≈ 20.3 µg/mL) | 179 (≈ 81 µg/mL) | 99.8 (≈ 45.2 µg/mL) | 99.5 (≈ 45 µg/mL) | 99.8 (≈ 45.2 µg/mL) | 0.0448 (≈ 0.0203 µg/mL) | 
O=C1N/C(=N\c2nnc(C34CC5CC(CC(C5)C3)C4)s2)S/C1=C/c1ccc(Br)cc1 |  | 62.5 (≈ 31.3 µg/mL) | 62.5 (≈ 31.3 µg/mL) | 62.5 (≈ 31.3 µg/mL) | 250 (≈ 125 µg/mL) |  | 14 (≈ 7.02 µg/mL) |  | 125 (≈ 62.7 µg/mL) | 60 (≈ 30.1 µg/mL) |  | 0.08 (≈ 0.0401 µg/mL) | 60 (≈ 30.1 µg/mL) | 250 (≈ 125 µg/mL) | 31.2 (≈ 15.6 µg/mL) | 125 (≈ 62.7 µg/mL) | 14 (≈ 7.02 µg/mL) | 15.6 (≈ 7.82 µg/mL) | 0.06 (≈ 0.0301 µg/mL) | 200 (≈ 100 µg/mL)

Source: ChEMBL document CHEMBL4229530, “5-Adamantan thiadiazole-based thiazolidinones as antimicrobial agents. Design, synthesis, molecular docking and evaluation” (2018)
